Jurkat viability – cytotoxic compounds reducing Jurkat cell viability | Jurkat E6.1 viability, ATP luminescence, 48 h | inhibition, % at 4 µM | 56,000 compounds, 1.2% hits;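 active means inhibition above the mean inhibition of all tested compounds plus 3 SD, cut at about 28% in these data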
hDAT+cocaine – changed human dopamine transporter uptake under cocaine IC80 | Q01959 | LLC-PK1 hDAT cells, [14C]-dopamine uptake with cocaine IC80; actives deviate in either direction | B-score at 10 µM | 110,000 compounds, 1.3% hits;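 active means Z score or B-score, a plate-position-corrected score, falls beyond the plate's 99.7% confidence bounds, in either direction; inactive means both scores lie inside the 99.7% bounds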;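 further: scored against the spread of the other compound wells on the same plate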
M1 ag – M1 muscarinic receptor agonism | CHO-M1 cells, Fluo-4 calcium fluorescence, agonist mode; stronger effect = higher value | B-score at 10 µM | 64,000 compounds, 3% hits;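 active means fluorescence rise, raw or as B-score row- and column-corrected plate score, outside the 99.7% band of its plate's samples, either direction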
M1 antagonist – antagonists of rat M1 muscarinic receptor | P08482 | CHO-M1 cells, Fluo-4 calcium, ACh EC80 antagonist mode; stronger effect = lower value | B-score at 10 µM | 64,000 compounds, 3.4% hits | AID 628;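 active means calcium fluorescence response, raw or row-and-column corrected B-score, differing from the plate sample mean either way at a set confidence level, mostly lower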
HEK293 NFkB inh – lowers PMA/ionomycin-induced NF-kB signal in HEK293 cells; inhibition, % at 3 µM; HEK-293 NF-kB luciferase reporter, luminescence; AID 465; 62,000 compounds, 0.21% hits;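 active means inhibition above the mean of all tested compounds plus 3 SD, cut at about 40% in these data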;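 further: 0% = stimulated DMSO wells and 100% = 10 µM reference inhibitor 5653914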
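System: NF-kB luciferase reporter HEK-293 cells | Replication: Single test | Control set: DMSO vs reference inhibitor | Evaluation: % inhibition | Schedule: 1 h pretreatment, 16 h stimulation, 37 °C | Probe or stimulus: PMA with ionomycin | Compound dosing: One dose, 3 µM | Detection: Luciferase luminescence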
D1 mod – allosterically modulates the human D1 dopamine receptor; 58,000 compounds, 5.9% hits; P21728; B-score at 10 µM; AID 641; HEK293 D1, CRE-luciferase, dopamine EC30 potentiation; actives deviate in either direction;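 active means luminescence count or its row- and column-corrected plate score outside the 99.7% band of the plate's sample wells, on either side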
Target sequence (P21728 whole entry, looked up): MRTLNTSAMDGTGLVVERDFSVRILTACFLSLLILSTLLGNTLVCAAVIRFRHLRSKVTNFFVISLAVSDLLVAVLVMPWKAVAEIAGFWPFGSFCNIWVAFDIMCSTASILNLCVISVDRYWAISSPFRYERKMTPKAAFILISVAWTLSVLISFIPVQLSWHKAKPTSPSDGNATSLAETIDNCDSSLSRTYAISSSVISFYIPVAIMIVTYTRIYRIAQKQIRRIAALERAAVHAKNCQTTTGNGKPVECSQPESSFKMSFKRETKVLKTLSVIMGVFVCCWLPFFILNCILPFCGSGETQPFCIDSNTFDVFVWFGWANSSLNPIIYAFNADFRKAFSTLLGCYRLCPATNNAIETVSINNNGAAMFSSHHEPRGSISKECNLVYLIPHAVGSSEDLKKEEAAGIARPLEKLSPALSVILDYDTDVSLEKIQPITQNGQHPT
* hit, by the source's call; x = no result shown. In the library only some 7.6% were active in any assay of this set; here they are far more common.

SMILES | Jurkat viability | hDAT+cocaine | M1 ag | M1 antagonist | HEK293 NFkB inh | D1 mod
CC1=C(C(=O)OCc2ccc3c(c2)OCO3)C(c2ccccc2)NC(=O)N1 (stereo not drawn) | 38* | 0.24 | -0.64 | -0.27 | 37 | -0.76
CC(C)(C)CN1C(N)=NC[C@@H]1Cc1ccc(O)cc1 | x | -3.8* | x | x | x | x
Cc1cc(C(=O)N2CCN(c3cccc(Cl)c3)CC2)c(C)o1 | 75* | 0.09 | -0.74 | -2.5 | 11 | 0.035
CCOC(=O)C1CCCN(CC(=O)Nc2c(C(=O)OC)[nH]c3ccc(Br)cc23)C1 (stereo not drawn) | 7 | 1.1 | -0.016 | 1.1 | 12 | 0.38
COC(=O)CSc1nc(NCC(C)C)nc(N2CCOCC2)n1 | -7 | -0.36 | -0.51 | -0.52 | 15 | 0.44
Cc1ccc(-n2c(C)c3c(C)nnc(C)c3c2C)cc1C | x | -0.2 | x | x | x | x
CC(=O)c1cccc(NC(=O)Nc2c(C)nn(C)c2C)c1 | -1 | 2.1* | -1.1 | 0.13 | 1 | 2.1
O=C(O)CC1Oc2ccc(Cl)cc2NC1=O (stereo not drawn) | 3 | 0.12 | 0.19 | 0.43 | 6 | x
Nc1ccc2c(c1)C(=O)C(=O)c1ccccc1-2 | x | -3.2* | x | x | x | x
CC(=O)c1c(O)c(C)c(-c2ccccc2)n(-c2ccccc2)c1=O | x | -0.0085 | x | x | x | x
N#Cc1ccc(OCc2nnc(SCC(=O)N3CCCc4ccccc43)n2-c2ccccc2)cc1 | 2 | 0.9 | -0.085 | -0.5 | 9 | -1
CCCc1nc(SCC(N)=O)[nH]c(=O)c1CC | x | -1.4 | -0.31 | 0.026 | 15 | -2.8*
Cc1cc(NC(=O)CSc2nc(-c3ccco3)cc(C(F)(F)F)n2)n(-c2ccccc2)n1 | 33* | 1.9 | 0.17 | -0.22 | 23 | 0.12
O=C(CSc1nc2ccccc2s1)N1CCN(C(=O)c2ccco2)CC1 | -3 | 0.93 | -0.2 | 0.77 | 15 | 0.48
CC(C)(C)c1csc(NC(=O)c2ccc(Cl)s2)n1 | 22 | -2.6* | 0.46 | -0.42 | -4 | 0.62
COC(=O)c1c(N)n(-c2cc(OC)cc(OC)c2)c2nc3ccccc3nc12 | 4 | x | -1.4 | -0.035 | 15 | 3.3*
O=C(CCn1c(=S)[nH]c2ccccc2c1=O)NCC1CCCO1 (stereo not drawn) | x | 0.4 | -0.53 | 0.49 | 5 | 0.82
Cc1ccc(C2NC(=O)NC3=C2CCc2ccccc23)cc1 (stereo not drawn) | 7 | 1.2 | -0.65 | -1.3 | 11 | -0.49
O=C(NC12CC3CC(CC(C3)C1)C2)c1ccc(-c2ccccc2Cl)o1 | x | -0.054 | x | x | x | x
CCCCCn1c2nc3ccccc3nc2c2c(=O)n(CC(C)C)cnc21 | x | -0.0096 | -0.066 | 0.023 | x | -0.34
COc1ccc(-c2[nH]ncc2/C=C(/C#N)C(=O)NC2CCCCCC2)cc1 | x | 2.8* | x | x | x | x
CCC1C(C#N)=C(N)OC2=C1C(=O)CC(C)(C)C2 (stereo not drawn) | -2 | 0.043 | 0.065 | 0.43 | 13 | 0.079
CCOC(=O)C(=CNc1cc(C)nn1-c1ccccc1)C(=O)OCC | x | 2.2* | x | x | x | x
Cc1cc(C)c2nc(N3CCCC(C(=O)N4CCN(c5ncccn5)CC4)C3)sc2c1 (stereo not drawn) | x | 0.03 | x | x | x | x
CCOC(=O)c1cc2occc2n1CC(=O)N1CCCc2ccccc21 | 0 | -1 | -0.9 | -0.5 | -1 | 4.2*
SMILES | Jurkat viability | hDAT+cocaine | M1 ag | M1 antagonist | HEK293 NFkB inh | D1 mod
O=C(O)C1=CCCNC1 | x | -0.024 | x | x | x | x
CC1CCCCC1NS(=O)(=O)c1ccc(-n2cnnn2)cc1 (stereo not drawn) | 7 | 0.042 | -0.68 | 0.11 | 18 | -2.5*
CC(C)CC(=O)Nc1ccc(-c2cn3ccsc3n2)cc1 | 6 | 0.21 | 0.75 | -0.31 | -23 | -4.5*
Nc1cccc(-c2nc3ccc(N)cc3s2)c1 | 18 | 1.3 | -0.068 | -0.028 | 18 | -4.7*
CC(Sc1nnnn1C)C(=O)Nc1ccc(N2CCOCC2)cc1 (stereo not drawn) | 7 | -7.8* | -0.5 | 0.027 | 5 | x
CCn1c(N)c(C(=O)NCCOC)sc1=S | x | 0.074 | x | x | x | x
Cc1csc2ncc(C(=O)NCCc3ccccc3)c(=O)n12 | x | 0.48 | x | x | x | x
CC(C)CNC(=O)[C@H](Cc1ccccc1)NC(=O)c1ccco1 | x | -0.27 | x | x | x | x
CCCCOC(=O)c1[nH]c2c(c1C)C(=O)CC(c1cc(OC)c(OC)c(OC)c1)C2 (stereo not drawn) | 46* | 1.2 | -0.0029 | -0.51 | 27 | -3.4*
CC(=O)c1sc(NC(=O)CN2C(=O)CCC2=O)nc1C | 2 | 0.77 | -0.6 | 1.5 | 5 | 0.073
CCCC1=C(C(=O)OCC)C(/C=C/c2ccccc2)n2ncnc2N1 (stereo not drawn) | x | 0.52 | x | x | x | x
O=C(CSc1cn(CCNC(=O)c2cccs2)c2ccccc12)NCc1ccccc1 | x | 0.78 | x | x | x | x
CCCn1c(=NC(=O)c2ccncc2)c(C#N)cc2c(=O)n3cccc(C)c3nc21 | -4 | x | 20* | 0.43 | 10 | 0.36
O=C(NC(=S)Nc1ccc(Oc2ccccc2)cc1)c1ccc(Cl)cc1 | x | 2.6* | x | x | x | x
O=C(Nc1ccccc1)N(C1=NCCC1)c1ccc(OC(F)F)cc1 | 1 | 0.71 | -0.11 | -0.64 | 14 | 0.12
CCc1c(C)nc2cc(-c3cc(OC)cc(OC)c3)nn2c1N1CCCC1 | -3 | 1.7 | 0.85 | 0.82 | 2 | 0.71
CCOc1ccccc1C(=O)Nn1c(C2CCC2)nc2ccccc2c1=O | 3 | 0.64 | 1.7 | -0.39 | 8 | x
CCCCNC(=O)c1sc2ncnc(N3CCc4ccccc4C3)c2c1C | x | 4.2* | x | x | x | x
O=C(CN1CCCC1)NCC12CC3CC(CC(C3)C1)C2 | -2 | -2.2 | 0.58 | -0.13 | -4 | 0.11
COc1ccc(-n2ncc3c(N4CCCCC4)ncnc32)cc1 | 5 | 1.6 | 1.7 | -0.00098 | 58* | -7.1*
CC(C)c1[nH]c(=O)c(C#N)c2c1COC(C)(C)C2 | x | -0.65 | x | x | x | x
Cc1cccn2c(=O)c(/C=C(\C#N)S(=O)(=O)c3ccccc3)c(N3CCC(C(N)=O)CC3)nc12 | x | -0.59 | x | x | x | x
Cc1cc(=O)oc(C)c1C(=O)NCC(C)NC(=O)c1c(C)cc(=O)oc1C (stereo not drawn) | x | 3.2* | -0.91 | 0.23 | x | x
Cn1c(Cc2cccs2)nnc1SCC(=O)N1CCCc2ccccc21 | x | -0.23 | x | x | x | x
c1ccc(NCc2nnc3n2CCCCC3)cc1 | -8 | 1.9* | 0.72 | 0.44 | 11 | -0.96
COC(=O)C(C)Sc1nc2c([nH]c3ccccc32)c(=O)n1C (stereo not drawn) | x | -1.3 | 0.16 | -0.63 | 9 | 1.6
CCN(CC)C(=O)C(Cc1ccccc1)N1C(=O)c2ccccc2C1=O (stereo not drawn) | x | -0.14 | x | x | x | x

High-throughput results as filed in PubChem.
